# Experimental data taken from article PMC5421360 (Peptides, 2017).
# Marks after values point to notes of the source that are not given here. Non-standard residues stand in square brackets, D forms with d. Residues, ends and D or L forms follow the SMILES beside them.
# Experiments:
# [1] = test system: cytosolic Ca2+ in SC-A1 cells; details: cited from earlier work
# ETAR [2] = target: T1, ETAR (Homo sapiens, UniProt P25101); experiment: 125I-ET-1 radioreceptor binding to NCI-H1975 cells
# T1 sequence (P25101 21-427): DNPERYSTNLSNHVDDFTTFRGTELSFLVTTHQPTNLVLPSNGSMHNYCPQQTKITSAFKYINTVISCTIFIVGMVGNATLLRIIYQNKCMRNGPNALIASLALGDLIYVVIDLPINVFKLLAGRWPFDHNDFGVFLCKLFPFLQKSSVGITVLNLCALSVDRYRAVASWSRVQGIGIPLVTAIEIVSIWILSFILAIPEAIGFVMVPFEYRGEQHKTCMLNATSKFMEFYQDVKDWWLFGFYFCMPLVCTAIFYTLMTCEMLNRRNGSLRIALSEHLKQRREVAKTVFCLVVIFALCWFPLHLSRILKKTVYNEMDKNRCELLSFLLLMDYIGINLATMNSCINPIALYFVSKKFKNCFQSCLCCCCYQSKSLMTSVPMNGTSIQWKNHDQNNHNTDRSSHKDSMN
# EGFR [3] = experiment: Western blot of EGFR tyrosine phosphorylation in NCI-H838 cells; assay type: cell-based, human; details: for effect on EGFR transactivation caused by ET-1: NSCLC cells, concentration not given; for effect on EGFR transactivation caused by ET-1 / effect on basal P-EGFR, EGFR: data not shown; for effect on increase in EGFR phosphorylation caused by 100 nM ET-1: 10 μM inhibitor, 2 min ET-1; for effect on basal P-EGFR, EGFR: inhibitor alone
# ETAR [4] = target: T1, ETAR; experiment: 125I-ET-1 radioreceptor binding to NCI-H838 cells
# [5] = test system: cytosolic Ca2+ in NCI-H1975 cells; experiment: Cytosolic Ca2+ in Fura-2AM loaded NCI-H1975 cells; assay type: cell-based, human; details: for antagonism of the Ca2+ increase caused by 10 nM ET-1: 1000 nM antagonist; for effect on basal cytosolic Ca2+: 1000 nM antagonist alone
# Outline: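 NCI-H1975 cells were detached with trypsin-EDTA and loaded with Fura-2AM in SIT medium (2.5 × 10^6 cells/ml) at 37°C for 30 min. Cells were spun at 1000 × g for 5 min, resuspended at 2.5 × 10^6/ml and placed in a stirred quartz cuvette at 37°C.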
# NCI-H838 cells [6] = experiment: Clonogenic assay, NCI-H838 cells; assay type: cell-based, human; details: gefitinib 1 ug/ml; for reduction of colony number: absence of exogenous ET-1, BQ123 1 μM; for Colony number: in the presence of ET-1 10 nM, BQ123/BQ788 1000 nM, 2 weeks
# HER2 [7] = experiment: Western blot of HER2 tyrosine phosphorylation in NCI-H838 cells; assay type: cell-based, human; details: for effect on HER2 transactivation caused by ET-1: NSCLC cells, concentration not given; for effect on HER2 transactivation caused by ET-1 / effect on basal P-HER2 or HER2: data not shown; for effect on increase in HER2 phosphorylation caused by 100 nM ET-1: 10 μM inhibitor, 2 min ET-1; for effect on basal P-HER2 or HER2: inhibitor alone
# [8] = test system: reactive oxygen species in NCI-H838 cells; experiment: Reactive oxygen species in H2DCF labeled NCI-H838 cells; assay type: cell-based, human
# Outline: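 NCI-H838 cells were plated at 30,000/well and cultured overnight. They were loaded with 10 µM H2DCF for 1 h and washed 3 times in serum-free SIT medium. Test compound (5 mM or 10 µM) was added 30 min before 10 µM H2O2. Fluorescence (ex 485, […]) was read 0.5 h after stimulus and expressed as relative fluorescence, mean ± S.D. of 8 determinations.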
# NCI-H838 cells [9] = experiment: MTT proliferation assay, NCI-H838 cells; assay type: cell-based; details: Homo sapiens, NCI-H838, 48 h, read-out: IC50, proliferation
# NCI-H727 cells = experiment: MTT proliferation assay, NCI-H727 cells; assay type: cell-based; details: Homo sapiens, NCI-H727, 48 h, read-out: IC50, proliferation
# A549 cells = experiment: MTT proliferation assay, A549 cells; assay type: cell-based; details: Homo sapiens, A549, 48 h, read-out: IC50, proliferation
# HER2 [10] = experiment: Western blot of HER2 tyrosine phosphorylation in NCI-H1975 cells; assay type: cell-based, human; details: 5 mM
# Outline: (§1)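 Lysates (Tris pH 7.5, vanadate) were either immunoprecipitated with anti-phosphotyrosine antibody (400 µg protein) or loaded directly (20 µg) and probed with anti-PY1068-EGFR or anti-[…]-HER2. ECL bands were quantified by densitometry as mean % tyrosine phosphorylation.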
# EGFR [11] = experiment: Western blot of EGFR tyrosine phosphorylation in NCI-H1975 cells; assay type: cell-based, human; details: 5 mM
# Outline: as §1
# NSCLC patients [12] = details: zibotentan or zibotentan plus pemetrexed; cited from earlier work
# NSCLC patients [13] = details: plus paclitaxel-carboplatin; cited from earlier work
# [14] = addition alone (ET-1 100 nM, H2O2 10 μM, Tiron 5 mM, ZD4054 10 μM), 0.5 hr, None = 100
# [15] = with H2O2 10 μM, Tiron or ZD4054 added 0.5 h before, read 0.5 hr after H2O2
compound,measurement,setting,value
CC(C)C[C@@H]1NC(=O)[C@@H](C(C)C)NC(=O)[C@@H]2CCCN2C(=O)[C@@H](CC(=O)O)NC(=O)[C@@H](Cc2c[nH]c3ccccc23)NC1=O [BQ123] (cyclo(L[dW][dD]P[dV]); ring closure inferred),effect on the Ca2+ increase caused by ET-1,[1],reversed
same,IC50,ETAR [2],1.5 ± 0.03 nM
same,effect on EGFR tyrosine phosphorylation caused by 100 nM ET-1,EGFR [3]; 0.1 μM antagonist,little effect
same,effect on EGFR tyrosine phosphorylation caused by 100 nM ET-1,EGFR [3]; 1 μM or 10 μM antagonist,significantly reduced
same,IC50,ETAR [4],1 ± 0.2 nM
same,antagonism of the Ca2+ increase caused by 10 nM ET-1,[5],blocked
same,effect on basal cytosolic Ca2+,[5],did not alter
same,reduction of colony number,NCI-H838 cells [6],22%
same,Colony number,NCI-H838 cells [6],37 ± 2 ^a
same,effect on HER2 tyrosine phosphorylation caused by 100 nM ET-1,HER2 [7]; 0.1 μM antagonist,little effect
same,effect on HER2 tyrosine phosphorylation caused by 100 nM ET-1,HER2 [7]; 1 μM or 10 μM antagonist,significantly reduced
CCCC[C@@H](NC(=O)[C@@H](Cc1cn(C(=O)OC)c2ccccc12)NC(=O)[C@H](CC(C)(C)C)NC(=O)N1[C@H](C)CCC[C@@H]1C)C(=O)O [BQ788],IC50,ETAR [2],25 ± 3 nM
same,effect on EGFR transactivation caused by ET-1,EGFR [3],little effect
same,IC50,ETAR [4],20 ± 2 nM
same,antagonism of the Ca2+ increase caused by 10 nM ET-1,[5],did not antagonize
same,effect on basal cytosolic Ca2+,[5],had no effect
same,Colony number,NCI-H838 cells [6],46 ± 4
same,effect on HER2 transactivation caused by ET-1,HER2 [7],little effect
CNC(=O)[C@H](Cc1c[nH]c2ccccc12)NC(=O)[C@@H](CC(=O)NO)CC(C)C [GM6001],effect on increase in EGFR phosphorylation caused by 100 nM ET-1,EGFR [3],inhibited significantly
same,"effect on basal P-EGFR, EGFR",EGFR [3],no effect
same,effect on increase in HER2 phosphorylation caused by 100 nM ET-1,HER2 [7],inhibited significantly
same,effect on basal P-HER2 or HER2,HER2 [7],no effect
"COc1cc2ncnc(Nc3ccc(F)c(Cl)c3)c2cc1OCCCN1CCOCC1 [Gefitinib, gefitinib]",reduction of colony number,NCI-H838 cells [6],50%
same,Colony number,NCI-H838 cells [6],32 ± 3 ^aa
same,effect on HER2 transactivation caused by 100 nM ET-1,HER2 [7]; 10 μg/ml,significantly reduced
OO [H2O2],% Fluorescence intensity,[8]; [14],401 ± 37 ^aa %
"CS(=O)(=O)CCNCc1ccc(-c2ccc3ncnc(Nc4ccc(OCc5cccc(F)c5)c(Cl)c4)c3c2)o1 [Lapatinib, lapatinib]",IC50,NCI-H838 cells [9],1 µg/mL
same,IC50,NCI-H727 cells,0.5 µg/mL
same,IC50,ETAR [2],> 10000 nM
same,effect on EGFR transactivation caused by ET-1,EGFR [3],inhibited
same,IC50,ETAR [4],> 10000 nM
same,effect on HER2 transactivation caused by ET-1,HER2 [7],inhibited
same,IC50,A549 cells,2 µg/mL
CC(=O)N[C@@H](CS)C(=O)O [Nacetylcysteine],effect on EGFR transactivation caused by ET-1,EGFR [3],inhibited
same,effect on HER2 transactivation caused by ET-1,HER2 [7],inhibited
CC(C)(C)n1nc(-c2ccc(Cl)cc2)c2c(N)ncnc21 [PP2],effect on increase in EGFR phosphorylation caused by 100 nM ET-1,EGFR [3],inhibited significantly
same,"effect on basal P-EGFR, EGFR",EGFR [3],no effect
same,effect on increase in HER2 phosphorylation caused by 100 nM ET-1,HER2 [7],inhibited significantly
same,effect on basal P-HER2 or HER2,HER2 [7],no effect
O=S(=O)(O)c1cc(O)c(O)c(S(=O)(=O)O)c1 [Tiron],effect on increase in HER2 tyrosine phosphorylation caused by ET-1,HER2 [10],inhibited significantly
same,% Fluorescence intensity,[8]; [14],"99 ± 7 ^aa^, ^bb %"
same,% Fluorescence intensity,[8]; [15],171 ± 12 ^bb %
same,"effect on basal P-EGFR, EGFR",EGFR [3],no effect
same,effect on increase in EGFR tyrosine phosphorylation caused by ET-1,EGFR [11],inhibited significantly
same,effect on basal P-HER2 or HER2,HER2 [7],no effect
COc1ccc2c(c1)CC[C@@H]1[C@@H]2CC[C@]2(C)[C@@H](NCCCCCCN3C(=O)C=CC3=O)CC[C@@H]12 [U73122],effect on the Ca2+ increase caused by ET-1,[1],reversed
"COc1nc(C)cnc1NS(=O)(=O)c1cccnc1-c1ccc(-c2nnco2)cc1 [ZD4054, zibotentan]",overall survival,NSCLC patients [12],no differences
same,IC50,NCI-H838 cells [9],50 µg/mL
same,% Fluorescence intensity,[8]; [14],"105 ± 6 ^aa^, ^bb %"
same,% Fluorescence intensity,[8]; [15],351 ± 22 ^aa %
same,effect on EGFR transactivation caused by ET-1,EGFR [3],inhibited
same,effect on HER2 transactivation caused by ET-1,HER2 [7],inhibited
same,IC50,A549 cells,45 µg/mL
CCCCN(CCCC)C(=O)CN1C[C@H](c2ccc3c(c2)OCO3)[C@@H](C(=O)O)[C@@H]1c1ccc(OC)cc1 [atrasentan],tolerability,NSCLC patients [13],well tolerated
COC(=O)C1=C(C)NC(C)=C(C(=O)OC)C1c1ccccc1[N+](=O)[O-] [nifedipine],effect on the Ca2+ increase caused by ET-1,[1],reversed
